Assay results taken from ChEMBL document CHEMBL1122673, “Synthesis of a novel series of (aryloxy)propanolamines: new selective beta 2-blocking agents” (J Med Chem, 1984).

Tests used:
Cavia porcellus [1] = organism: Cavia porcellus; assay: (§1) In vitro evaluation on guinea pig trachea. EC50 which is the molar concentration required to give 50% inhibition of the isoproterenol response (1x10E-6M) was determined.; format: functional; conditions: read-out: ED50 (the source's name)
Procedure, shortened: (§2)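 Isolated guinea pig tracheal spirals were held at 1.50 g initial tension (resting 0.4–0.6 g) in Tyrode at 37 °C, gassed with O2/CO2 95:5, and contracted with acetylcholine 3 × 10^-6 M. Antagonist was added 15 min before Ach. Isoproterenol 3 × 10^-8 to 3 × 10^-6 M was added at maximal contraction.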

Cavia porcellus [2] = organism: Cavia porcellus; assay: as §1; format: functional, organism-based
Procedure, shortened: as §2, with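 “contraction. EC50 came from four points, with ≥4 preparations per group.” for “contraction.”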

[3] = Compound was determined for heart rate with respect to propanol; format: functional
Procedure, shortened: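 Urethane-anesthetized animals (1.25 g/kg ip). Carotid blood pressure was recorded, and heart rate was taken from pulse pressure. Three isoproterenol doses (10 µg/kg iv) set the control mean heart-rate rise and diastolic fall. Antagonist was given as four cumulative iv doses, with isoproterenol 10 min after each. The next dose followed return to baseline. Groups of ≥4 animals.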

Row | EC50 (Cavia porcellus [1]) [nM] | EC50 (Cavia porcellus [2]) [nM] | Compound | Ratio [3]
1 |  | 502 | CC(C)NCC(O)COc1ccc2c(c1)[C@@H]1CCCC[C@H]21 (some centres undefined) | 
2 |  | 201 | CC(C)(C)NCC(O)COc1ccc2c(c1)[C@@H]1CCCC[C@H]21 (some centres undefined) | 
3 |  | 417 | CC(C)NCC(O)COc1ccc2c(c1)[C@@H]1CCCCC[C@H]21 (some centres undefined) | 0.02
4 |  | 45.7 | CC(C)(C)NCC(O)COc1cccc2c1[C@@H]1CCCCC[C@H]21 (some centres undefined) | 0.57
5 | 1380 |  | CC(C)(C)NCC(O)COc1ccc2c(c1)[C@@H]1CCCCC[C@H]21 (some centres undefined) | 
6 |  | 70 | CC(C)NCC(O)COc1cccc2c1[C@@H]1CCCC[C@H]21 (some centres undefined) | 

Continued, compound first:

Row | Compound | EC50 (Cavia porcellus [1]) [nM] | EC50 (Cavia porcellus [2]) [nM] | Ratio [3]
7 | CC(C)(C)NCC(O)COc1cccc2c1[C@]1(O)CCCC[C@H]21 (some centres undefined) | 115 |  | 
8 | CCCC(=O)Nc1ccc(OCC(O)CNC(C)C)c2c1[C@H]1CCCCC[C@@H]21 (some centres undefined) | 341 |  | 
9 | CC(C)NCC(O)COc1cccc2c1[C@]1(O)CCCCC[C@H]21 (some centres undefined) | 130 |  | 
10 | CC(C)(C)NCC(O)COc1cccc2c1[C@]1(O)CCCCC[C@H]21 (some centres undefined) | 5.49 |  | 0.08
11 | COc1ccc(CCNCC(O)COc2cccc3c2[C@]2(O)CCCCC[C@H]32)cc1OC (some centres undefined) | 7010 |  | 
12 | CC(C)NCC(O)COc1cccc2c1[C@@H]1CCCCC[C@H]21 (some centres undefined) |  | 2 | 0.46
13 | CC(C)(C)NCC(O)COc1cccc2c1[C@@H]1CCCCC[C@]21O (some centres undefined) | 1.26 |  | 0.42
14 | COc1ccc(CCNCC(O)COc2cccc3c2[C@@H]2CCCCC[C@]32O)cc1OC (some centres undefined) | 260 |  | 0.68
15 | CC(C)NCC(O)COc1cccc2c1[C@@H]1CCCCC[C@]21O (some centres undefined) | 1.3 |  | 0.8
16 | COc1ccc(CCNCC(O)COc2cccc3c2[C@@H]2CCCCC[C@H]32)cc1OC (some centres undefined) |  | 1100 | 
17 | CC(C)NCC(O)COc1ccc2ccccc2c1 (centres undefined) | 55 |  | 
